# Data: ChEMBL document CHEMBL2176900, “Design and synthesis of a novel series of bicyclic heterocycles as potent γ-secretase modulators” (J Med Chem, 2012)
# Experiments:
# [1] = test system: Rattus norvegicus; test: Antialzheimer activity in Sprague-Dawley rat assessed as amyloid beta 38 level in CSF at 10 mg/kg, po at 7 hrs by ELISA relative to control; assay type: functional
# In short: (§1)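 Male Sprague-Dawley rats (180-220 g), fasted overnight, were given 10 mg/kg by gastric intubation as a 5 mg/mL suspension in 0.5% methocellulose. At 2, 4, 7 and 25 h, 50 μL CSF was taken from the cisterna magna under isoflurane, then brain was collected. Aβ37/38/40/42 were measured by MesoScale Discovery sandwich immunoassays. Results are mean % change versus T = 0 h, n = 5.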
# [2] = test system: Brain; test: Drug uptake in CD1 mouse brain at 10 mg/kg, po at 48 hrs by LC-MS/MS analysis; assay type: ADME, organism-based; parameters: dose 10 mg/kg, route oral; conditions: in vivo, BLD = below limit of detection
# In short: (§2)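 Overnight-fasted male CD1 mice received one oral dose (10 or 30 mg/kg) in 20% Captisol. After sacrifice, the left brain hemisphere was stored at −18 °C. Compound level was quantified by a qualified LC-MS/MS method, alongside EDTA plasma spun at 1900g, 4 °C. n = 4 per time point.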
# [3] = test system: Brain; test: Drug uptake in Sprague-Dawley rat brain at 10 mg/kg, po at 25 hrs by LC-MS/MS analysis; assay type: ADME, organism-based; parameters: dose 10 mg/kg, route oral; conditions: in vivo, BLD = below limit of detection
# In short: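 Overnight-fasted male Sprague–Dawley rats (180–220 g) were dosed 10 mg/kg by gastric intubation of a 5 mg/mL suspension in 0.5% methocellulose. Rats were anesthetized with isoflurane, CSF was taken from the cisterna magna, then they were decapitated. Brain compound levels were measured as in the mouse assay. n = 5.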
# [4] = Drug uptake in CD1 mouse brain at 30 mg/kg, po at 24 hrs by LC-MS/MS analysis; assay type: ADME, organism-based; parameters: dose 30 mg/kg, route oral; conditions: read-out: Drug uptake; in short: as §2
# [5] = test system: Brain; test: Drug uptake in CD1 mouse brain at 30 mg/kg, po at 48 hrs by LC-MS/MS analysis; assay type: ADME, organism-based; parameters: dose 30 mg/kg, route oral; conditions: in vivo, BLD = below limit of detection; in short: as §2
# [6] = Plasma concentration in CD1 mouse at 10 mg/kg, po at 4 hrs by LC-MS/MS analysis; assay type: ADME, organism-based; parameters: dose 10 mg/kg, route oral
# [7] = test system: Canis familiaris; test: Antialzheimer activity in beagle dog assessed as amyloid beta 42 level in cerebrospinal fluid at 20 mg/kg, po at 8 hrs by ELISA relative to control
# [8] = test system: MDR1; test: Apparent permeability from apical to basal side of pig LLCPK1 cells expressing MDR1; assay type: ADME, cell-based, Sus scrofa; conditions: LLC-PK1
# [9] = test system: Canis familiaris; test: Antialzheimer activity in beagle dog assessed as amyloid beta 40 level in cerebrospinal fluid at 20 mg/kg, po at 8 hrs by ELISA relative to control
# [10] = test system: Mus musculus; test: Antialzheimer activity in po dosed CD1 mouse assessed as amyloid beta 42 level in brain at 4,8 and 24 hrs by ELISA; assay type: functional, organism-based
# In short: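 Overnight-fasted male CD1 SPF mice got one oral dose (10 or 30 mg/kg) formulated in 20% Captisol in water. Right brain hemisphere was homogenized in 0.4% DEA/50 mM NaCl with protease inhibitors and spun at 221300g. Supernatant was neutralized with Tris-HCl pH 6.8. Aβ42 was measured by ELISA (C-terminal JRF/cAβ42/26 capture, fluorogenic peroxidase read ex 320/em 420 nm). Values are mean % change vs T = 0 h, n = 4.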
# [11] = test system: Rattus norvegicus; test: Antialzheimer activity in Sprague-Dawley rat assessed as amyloid beta 42 level in CSF at 10 mg/kg, po at 4 hrs by ELISA relative to control; assay type: functional; in short: as §1
# [12] = Plasma concentration in Sprague-Dawley rat at 10 mg/kg, po at 2 hrs by LC-MS/MS analysis; assay type: ADME, organism-based; parameters: dose 10 mg/kg, route oral
# In short: (§3)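 Overnight-fasted male Sprague-Dawley rats (180–220 g) were given 10 mg/kg by gastric intubation of a 5 mg/mL suspension in 0.5% methocellulose. Blood was collected after decapitation at 2, 4, 7 and 25 h under isoflurane anaesthesia. Plasma compound was measured as in the mouse assay, n = 5.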
# [13] = test system: Canis familiaris; test: Antialzheimer activity in beagle dog assessed as amyloid beta 42 level in cerebrospinal fluid at 20 mg/kg, po at 4 hrs by ELISA relative to control
# [14] = Drug uptake in CD1 mouse brain at 30 mg/kg, po at 4 hrs by LC-MS/MS analysis; assay type: ADME, organism-based; parameters: dose 30 mg/kg, route oral; conditions: read-out: Drug uptake; in short: as §2
# [15] = target: Cytochrome P450 2C9 (Homo sapiens, UniProt P11712); test: Inhibition of CYP2C9 in human liver microsomes using tolbutamide as substrate; assay type: ADME, Microsome
# [16] = test system: Rattus norvegicus; test: Antialzheimer activity in Sprague-Dawley rat assessed as amyloid beta 40 level in brain at 10 mg/kg, po at 4 hrs by ELISA relative to control; assay type: functional; in short: as §1
# [17] = target: Gamma-secretase; test: Modulation of gamma-secretase in human SK-N-BE(2) cells expressing wild type APP 695 assessed as reduction in amyloid beta 42 level after overnight incubation by sandwich immunoassay; assay type: cell-based
# In short: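 SK-N-BE(2) cells carrying wild-type APP695, plated at 10⁴ cells/well in Ultraculture with glutamine, NEAA, penicillin/streptomycin plus test compound at a range of concentrations. Incubated overnight at 37 °C, 5% CO₂. Supernatant Aβ42 measured by AlphaLisa sandwich immunoassay (JRF/cAβ42/26 capture, biotinylated JRF/AβN/25). IC50 derived from % of maximal Aβ42 without compound. Mean of at least three determinations.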
# [18] = test system: Rattus norvegicus; test: Antialzheimer activity in Sprague-Dawley rat assessed as amyloid beta 42 level in brain at 10 mg/kg, po at 7 hrs by ELISA relative to control; assay type: functional; in short: as §1
# [19] = Fraction unbound in rat plasma; assay type: ADME, cell-free
# [20] = test system: Mus musculus; test: Inhibition of gamma-secretase in CD1 mouse assessed as total amyloid beta level in brain at 30 mg/kg, po at 4 hrs by ELISA relative to control; assay type: functional; parameters: scale not given: the % may be the effect or the level left
# In short: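 Fasted male CD1 SPF mice were dosed orally at 10 or 30 mg/kg in 20% Captisol. Right hemisphere was homogenized in 0.4% DEA/50 mM NaCl and the high-speed supernatant neutralized. Aβtotal ELISA used N-terminal JRF/rAβ/2 capture, biotinylated 4G8 and streptavidin-peroxidase, then a fluorogenic substrate (ex 320/em 420 nm). Standards spanned 10000–0.3 pg/mL. Values are % change vs T = 0 h, n = 4.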
# [21] = Plasma concentration in Sprague-Dawley rat at 10 mg/kg, po at 25 hrs by LC-MS/MS analysis; assay type: ADME, organism-based; parameters: dose 10 mg/kg, route oral; in short: as §3
# [22] = Genotoxicity against human TK6 cells by GreenScreen HC test; assay type: toxicity, cell-based
# [23] = test system: Mus musculus; test: Antialzheimer activity in CD1 mouse assessed as amyloid beta 42 level in brain at 30 mg/kg, po at 48 hrs by ELISA relative to control; assay type: functional
# In short: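 Male CD1 mice, fasted overnight, received a single 10 or 30 mg/kg oral dose. Brain was sampled at an added 48 h time point. The DEA-soluble brain fraction was neutralized and Aβ42 was measured by sandwich ELISA with fluorogenic read-out. Values are % versus vehicle.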
# [24] = Plasma concentration in CD1 mouse at 10 mg/kg, po at 24 hrs by LC-MS/MS analysis; assay type: ADME, organism-based; parameters: dose 10 mg/kg, route oral
# In short: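 Mice received a single 10 or 30 mg/kg oral dose. Plasma was sampled at several time points up to 48 h, with EDTA plasma obtained by centrifugation at 1900g, 10 min, 4 °C. Compound was quantified by LC-MS/MS, n = 4.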
# Chain of Cytochrome P450 2C9 (P11712 whole entry): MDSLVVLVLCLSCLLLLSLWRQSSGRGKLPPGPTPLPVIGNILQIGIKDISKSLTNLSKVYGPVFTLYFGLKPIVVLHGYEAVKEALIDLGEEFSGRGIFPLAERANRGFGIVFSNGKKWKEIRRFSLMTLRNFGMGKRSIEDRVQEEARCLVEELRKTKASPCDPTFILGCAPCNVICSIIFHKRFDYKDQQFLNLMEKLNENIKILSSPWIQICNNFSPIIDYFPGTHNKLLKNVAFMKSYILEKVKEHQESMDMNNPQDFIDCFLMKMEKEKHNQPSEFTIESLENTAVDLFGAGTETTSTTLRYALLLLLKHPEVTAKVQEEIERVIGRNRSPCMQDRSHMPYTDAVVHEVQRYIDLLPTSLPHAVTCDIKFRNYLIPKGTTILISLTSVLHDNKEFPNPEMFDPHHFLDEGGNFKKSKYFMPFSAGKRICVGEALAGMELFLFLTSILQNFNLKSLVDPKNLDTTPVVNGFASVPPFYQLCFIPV
structure (smiles),measurement,setting,value
COc1nc(Nc2cccc3c2nc(-c2ccc(F)cc2)n3C)ccc1-n1cnc(C)c1,Activity,[1],153%
same,Drug uptake,[2],BLD
same,Drug uptake,[3],BLD
same,concentration at 24 h,[4],440 nM
same,Drug uptake,[5],BLD
same,concentration at 4 h,[6],5300 nM
same,Activity,[7],52%
same,Papp A→B,[8],8 ×10⁻⁶ cm/s
same,Activity,[9],64%
same,Activity,[10],Dose-dependent effect
same,Activity,[11],66%
same,concentration at 2 h,[12],4600 nM
same,Activity,[13],81%
same,concentration at 4 h,[14],21900 nM
same,IC50,[15],21.9 µM
same,Activity,[16],64%
same,IC50,[17],0.016 µM
same,Activity,[18],63%
same,fraction unbound,[19],0.0004
same,Activity,[20],98%
same,concentration at 25 h,[21],20 nM
same,Activity,[22],Non-toxic
same,Activity,[23],101%
same,concentration at 24 h,[24],4 nM
